Published values gathered from unrelated publications.
Each line is one published result; the experiments were not run side by side.
GIPR: Gastric inhibitory polypeptide receptor (GIPR, Homo sapiens, UniProt P48546)
SLC22A11: Solute carrier family 22 member 11 (SLC22A11, Homo sapiens, UniProt Q9NSA0)

| SMILES | target | effect on | action | method | tested at | endpoint | result |
| --- | --- | --- | --- | --- | --- | --- | --- |
| CC[C@H](C)[C@H](NC(=O)[C@H](CO)NC(=O)[C@H](Cc1ccc(O)cc1)NC(=O)[C@H](CC(=O)O)NC(=O)[C@H](CO)NC(=O)[C@@H](NC(=O)[C@H](Cc1ccccc1)NC(=O)[C@@H](NC(=O)CNC(=O)[C@H](CCC(=O)O)NC(=O)[C@@H](C)NC(=O)[C@@H](N)Cc1ccc(O)cc1)[C@@H](C)O)[C@@H](C)CC)C(=O)N[C@@H](C)C(=O)N[C@@H](CCSC)C(=O)N[C@@H](CC(=O)O)C(=O)N[C@@H](CCCCN)C(=O)N[C@H](C(=O)N[C@@H](Cc1c[nH]cn1)C(=O)N[C@@H](CCC(N)=O)C(=O)N[C@@H](CCC(N)=O)C(=O)N[C@@H](CC(=O)O)C(=O)N[C@@H](Cc1ccccc1)C(=O)N[C@H](C(=O)N[C@@H](CC(N)=O)C(=O)N[C@@H](Cc1c[nH]c2ccccc12)C(=O)N[C@@H](CC(C)C)C(=O)N[C@@H](CC(C)C)C(=O)N[C@@H](C)C(=O)N[C@@H](CCC(N)=O)C(=O)NCC(=O)N1CCC[C@H]1C(=O)N[C@@H](CO)C(=O)N[C@@H](CO)C(=O)NCC(=O)N[C@@H](C)C(=O)N1CCC[C@H]1C(=O)N1CCC[C@H]1C(=O)N1CCC[C@H]1C(=O)N[C@@H](CO)C(=O)N[C@@H](CCCCN)C(N)=O)C(C)C)[C@@H](C)CC | GIPR | β-arrestin recruitment | agonist | – | – | Emax | 103% |
| CCCCCCCCCc1ccc(OCCOCCOCCOCCOCCOCCOCCOCCOCCO)cc1 | SLC22A11 | transporter uptake | inhibitor | – | 25 µM | inhibition | 79.9% |
| c1cncc([C@@H]2CCCN2)c1 | 5-hydroxytryptamine receptor 3A (HTR3A, Homo sapiens, UniProt P46098) | ligand displacement | – | radioligand | 50 µM | inhibition | -3.09% |
| Cn1c(=O)c2[nH]cnc2n(C)c1=O | SLC22A11 | transporter uptake | inhibitor | – | 25 µM | inhibition | 81.6% |
| CC(C)CC(=O)OC[C@H]1O[C@@](C#N)(c2ccc3c(N)ncnn23)[C@H](O)[C@@H]1O | Alpha-2A adrenergic receptor (ADRA2A, Homo sapiens, UniProt P08913) | cell-free assay | – | – | 20 µM | inhibition | 6% |
| [2H]c1c([2H])c([C@]2([2H])CCCN2C(=O)C(C)(C)Oc2ccc3cn[nH]c3c2)c([2H])c([2H])c1C([2H])([2H])[2H] | Receptor tyrosine-protein kinase erbB-2 (ERBB2, Homo sapiens, UniProt P04626) | binding | – | competition with immobilised ligand | 1 µM | remaining binding | 83% |
| CC[C@H](C)[C@H](NC(=O)[C@H](CO)NC(=O)[C@H](Cc1ccc(O)cc1)NC(=O)[C@H](CC(=O)O)NC(=O)[C@H](CO)NC(=O)[C@@H](NC(=O)[C@H](Cc1ccccc1)NC(=O)[C@@H](NC(=O)CNC(=O)[C@H](CCC(=O)O)NC(=O)CCNC(=O)C1(c2ccc(Cl)cc2)CCOCC1)[C@@H](C)O)[C@@H](C)CC)C(=O)N[C@@H](C)C(=O)N[C@@H](CCSC)C(=O)N[C@@H](CC(=O)O)C(=O)N[C@@H](CCCCN)C(=O)N[C@H](C(=O)N[C@@H](Cc1c[nH]cn1)C(=O)N[C@@H](CCC(N)=O)C(=O)N[C@@H](CCC(N)=O)C(=O)N[C@@H](CC(=O)O)C(=O)N[C@@H](Cc1ccccc1)C(=O)N[C@H](C(=O)N[C@@H](CC(N)=O)C(=O)N[C@@H](Cc1c[nH]c2ccccc12)C(=O)N[C@@H](CC(C)C)C(=O)N[C@@H](CC(C)C)C(=O)N[C@@H](C)C(=O)N[C@@H](CCC(N)=O)C(=O)NCC(=O)N1CCC[C@H]1C(=O)N[C@@H](CO)C(=O)N[C@@H](CO)C(=O)NCC(=O)N[C@@H](C)C(=O)N1CCC[C@H]1C(=O)N1CCC[C@H]1C(=O)N1CCC[C@H]1C(=O)N[C@@H](CO)C(=O)N[C@@H](CCCCN)C(N)=O)C(C)C)[C@@H](C)CC | GIPR | β-arrestin recruitment | agonist | – | – | Emax | 14% |
| CN1CCC[C@H]1c1cccnc1 | Delta-type opioid receptor (OPRD1, Homo sapiens, UniProt P41143) | ligand displacement | – | – | 50 µM | inhibition | -7.8% |
